Reference: ChEMBL document CHEMBL3621102, “Structure-activity study of quinazoline derivatives leading to the discovery of potent EGFR-T790M inhibitors” (Eur J Med Chem, 2015)
One block for each compound: values may come before it. Calls of active or inactive are those of the source. The calls are words filed in the database; no cut-off is given here.

Tests used:
Mus musculus [1] = test: Toxicity in human NCI-H1975 cells xenografted BALB/c mouse assessed as mouse mortality at 30 mg/kg po, qd for 21 days measured on day 10 relative to control; format: organism-based; details: in vivo, 504 h
Outline: (§1)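 Athymic mice received 2 × 10⁶ NCI-H1975 cells subcutaneously in the right flank. When tumours reached 100–300 mm³, mice were randomised into control and treatment groups (n = 6 per group), and controls got vehicle alone. Health was checked daily, and body weight and tumour size were measured on set days during treatment.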

NCI-H1975 [2] = test: Antitumor activity against human NCI-H1975 cells xenografted in BALB/c mouse assessed as tumor growth inhibition at 20 mg/kg po, qd for 21 days relative to control; format: functional; details: 504 h, read-out: TGI
Outline: (§2)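 Athymic mice received 2 × 10⁶ tumour cells subcutaneously in the right flank. At 100–300 mm³ they were randomised to control and treatment groups (n = 6); controls received vehicle alone. Tumour volume = length × width²/2 and RTV = Vt/V0.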

Mus musculus [3] = test: Toxicity in human NCI-H1975 cells xenografted BALB/c mouse assessed as body weight changes at 20 mg/kg po, qd for 21 days relative to control; format: organism-based; details: in vivo, 504 h
Outline: (§3)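 Athymic mice bearing subcutaneous right-flank xenografts (2 × 10⁶ cells, dosed at 100–300 mm³; n = 6 per group; vehicle controls). Health was observed daily and body weight measured on indicated days. Body weight change (%) = (Wt/W0 − 1) × 100 against predosing weight, given as group mean ± SEM.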

Mus musculus [4] = test: Toxicity in human HCC827 cells xenografted BALB/c mouse assessed as body weight loss at 5 mg/kg po, qd for 12 days; format: organism-based; details: in vivo, 288 h; outline: as §3
Mus musculus [5] = test: Toxicity in NCI-H1975 xenografted BALB/c mouse assessed as induction of eye diseases at 20 mg/kg po, qd for 21 days; format: organism-based; details: in vivo, 504 h; outline: as §3
Mus musculus [6] = test: Toxicity in human A431 cells xenografted BALB/c mouse assessed as body weight loss at 5 and 10 mg/kg po, qd for 18 days; format: organism-based, A-431; details: in vivo, 432 h; outline: as §3
[7] = Clearance in Sprague-Dawley rat at 1 mg/kg, iv incubated for 24 hrs by LC/MS/MS method; format: ADME, organism-based; details: in vivo
Outline: (§4)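 Male Sprague-Dawley rats (n = 3) dosed once at 1 mg/kg iv via tail vein, or once at 5 mg/kg by oral gavage, using the same formulation. Serial blood samples were taken over 24 h. Plasma levels were measured by LC/MS/MS (C18 column, 10 mM ammonium formate-0.1% formic acid water/methanol 10/90, ESI positive). Parameters were derived by noncompartmental analysis.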

NCI-H1975 [8] = test: Antitumor activity against human NCI-H1975 cells xenografted in BALB/c mouse assessed as tumor growth inhibition at 13 mg/kg po, qd for 21 days; format: functional, organism-based; outline: as §2
Mus musculus [9] = test: Toxicity in human A431 cells xenografted BALB/c mouse assessed as induction of exfoliative skin disorders at 5 and 10 mg/kg po, qd for 18 days; format: organism-based, A-431; details: in vivo, 432 h; outline: as §3
Mus musculus [10] = test: Toxicity in NCI-H1975 xenografted BALB/c mouse assessed as body weight change at 13 mg/kg po, qd for 21 days; format: organism-based; details: in vivo, 504 h; outline: as §3
[11] = target: Epidermal growth factor receptor (Homo sapiens, UniProt P00533); test: Inhibition of EGFR (unknown origin) by ELISA method
Mus musculus [12] = test: Toxicity in NCI-H1975 xenografted BALB/c mouse assessed as induction of exfoliative skin disorders at 20 mg/kg po, qd for 21 days; format: organism-based; details: in vivo, 504 h; outline: as §3
Mus musculus [13] = test: Toxicity in human HCC827 cells xenografted BALB/c mouse assessed as induction of eye disease at 5 mg/kg po, qd for 12 days; format: organism-based; details: in vivo, 288 h; outline: as §3
[14] = Elimination half-life in Sprague-Dawley rat at 1 mg/kg, iv incubated for 24 hrs by LC/MS/MS method; format: ADME, organism-based; details: in vivo, read-out: beta t1/2 (converted); outline: as §4
HCC827 = test: Antitumor activity against human HCC827 cells xenografted in BALB/c mouse assessed as tumor growth inhibition at 5 mg/kg po, qd for 12 days; format: functional, organism-based; outline: as §2
Mus musculus [15] = test: Toxicity in NCI-H1975 xenografted BALB/c mouse assessed as induction of eye diseases at 13 mg/kg po, qd for 21 days; format: organism-based; details: in vivo, 504 h; outline: as §3
A-431 [16] = test: Antitumor activity against human A431 cells xenografted in BALB/c mouse assessed as tumor growth inhibition at 5 mg/kg po, qd for 18 days; format: functional, organism-based; outline: as §2
[17] = AUC (0 to infinity) in Sprague-Dawley rat at 1 mg/kg, iv by LC/MS/MS method; format: ADME, organism-based; design: dose 1 mg/kg, time infinity, route intravenous; details: in vivo; outline: as §4
[18] = Mean residence time in Sprague-Dawley rat at 1 mg/kg, iv incubated for 24 hrs by LC/MS/MS method; format: ADME, organism-based; details: in vivo; outline: as §4
[19] = Bioavailability in Sprague-Dawley rat at 1 mg/kg, iv incubated for 24 hrs by LC/MS/MS method; format: ADME, organism-based; details: in vivo; outline: as §4
[20] = AUC (0 to 24 hrs) in Sprague-Dawley rat at 1 mg/kg, iv by LC/MS/MS method; format: ADME, organism-based; design: time < 24 hr, dose 1 mg/kg, route intravenous; details: in vivo; outline: as §4
[21] = Apparent volume of distribution in Sprague-Dawley rat at 1 mg/kg, iv incubated for 24 hrs by LC/MS/MS method; format: ADME, organism-based; details: in vivo, read-out: Vd(app); outline: as §4
Mus musculus [22] = test: Toxicity in human A431 cells xenografted BALB/c mouse assessed as induction of eye diseases at 5 and 10 mg/kg po, qd for 18 days; format: organism-based, A-431; details: in vivo, 432 h; outline: as §3
NCI-H1975 [23] = test: Antiproliferative activity against human NCI-H1975 cells assessed as growth inhibition; format: functional
Outline: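 NCI-H1975 cells were grown in RPMI with 1 mM sodium pyruvate, 10% FBS and 1% penicillin-streptomycin, under humidified 5% CO₂ at 37 °C. Growth inhibition was read as GI₅₀.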

Mus musculus [24] = test: Toxicity in NCI-H1975 xenografted BALB/c mouse assessed as induction of exfoliative skin disorders at 13 mg/kg po, qd for 21 days; format: organism-based; details: in vivo, 504 h; outline: as §3
Mus musculus [25] = test: Toxicity in human HCC827 cells xenografted BALB/c mouse assessed as induction of exfoliative skin disorders at 5 mg/kg po, qd for 12 days; format: organism-based; details: in vivo, 288 h; outline: as §3
A-431 [26] = test: Antitumor activity against human A431 cells xenografted in BALB/c mouse assessed as tumor growth inhibition at 10 mg/kg po, qd for 18 days; format: functional, organism-based; outline: as §2
Mus musculus [27] = test: Toxicity in NCI-H1975 xenografted BALB/c mouse assessed as body weight loss at 10 mg/kg po, qd for 21 days; format: organism-based; details: in vivo, 504 h; outline: as §3
[28] = Toxicity in NCI-H1975 xenografted BALB/c mouse assessed as induction of mouse mortality at 10 mg/kg po, qd for days; format: organism-based; details: in vivo; outline: as §1
Mus musculus [29] = test: Toxicity in NCI-H1975 xenografted BALB/c mouse at 10 mg/kg po, qd for 7 days measured after drug cessation; format: organism-based; details: in vivo, 168 h; outline: as §3
[30] = Toxicity in NCI-H1975 xenografted BALB/c mouse assessed as induction of mouse mortality at 8 mg/kg po, qd for 9 days; format: organism-based; details: in vivo; outline: as §1
Mus musculus [31] = test: Toxicity in NCI-H1975 xenografted BALB/c mouse assessed as induction of weakness at 8 mg/kg po, qd for 21 days; format: organism-based; details: in vivo, 504 h; outline: as §3
NCI-H1975 [32] = test: Antitumor activity against human NCI-H1975 cells xenografted in BALB/c mouse assessed as tumor growth inhibition at 8 mg/kg po, qd for 21 days; format: functional, organism-based; outline: as §2
Mus musculus [33] = test: Toxicity in NCI-H1975 xenografted BALB/c mouse assessed as body weight loss at 8 mg/kg po, qd for 21 days; format: organism-based; details: in vivo, 504 h; outline: as §3
Mus musculus [34] = test: Toxicity in NCI-H1975 xenografted BALB/c mouse assessed as induction of lethargy at 8 mg/kg po, qd for 21 days; format: organism-based; details: in vivo, 504 h; outline: as §3
Mus musculus [35] = test: Toxicity in NCI-H1975 xenografted BALB/c mouse assessed as induction of eye disease at 8 mg/kg po, qd for 21 days; format: organism-based; details: in vivo, 504 h; outline: as §3
Mus musculus [36] = test: Toxicity in NCI-H1975 xenografted BALB/c mouse assessed as induction of exfoliative skin disorder at 8 mg/kg po, qd for 21 days; format: organism-based; details: in vivo, 504 h; outline: as §3

Sequence of Epidermal growth factor receptor (P00533 whole entry): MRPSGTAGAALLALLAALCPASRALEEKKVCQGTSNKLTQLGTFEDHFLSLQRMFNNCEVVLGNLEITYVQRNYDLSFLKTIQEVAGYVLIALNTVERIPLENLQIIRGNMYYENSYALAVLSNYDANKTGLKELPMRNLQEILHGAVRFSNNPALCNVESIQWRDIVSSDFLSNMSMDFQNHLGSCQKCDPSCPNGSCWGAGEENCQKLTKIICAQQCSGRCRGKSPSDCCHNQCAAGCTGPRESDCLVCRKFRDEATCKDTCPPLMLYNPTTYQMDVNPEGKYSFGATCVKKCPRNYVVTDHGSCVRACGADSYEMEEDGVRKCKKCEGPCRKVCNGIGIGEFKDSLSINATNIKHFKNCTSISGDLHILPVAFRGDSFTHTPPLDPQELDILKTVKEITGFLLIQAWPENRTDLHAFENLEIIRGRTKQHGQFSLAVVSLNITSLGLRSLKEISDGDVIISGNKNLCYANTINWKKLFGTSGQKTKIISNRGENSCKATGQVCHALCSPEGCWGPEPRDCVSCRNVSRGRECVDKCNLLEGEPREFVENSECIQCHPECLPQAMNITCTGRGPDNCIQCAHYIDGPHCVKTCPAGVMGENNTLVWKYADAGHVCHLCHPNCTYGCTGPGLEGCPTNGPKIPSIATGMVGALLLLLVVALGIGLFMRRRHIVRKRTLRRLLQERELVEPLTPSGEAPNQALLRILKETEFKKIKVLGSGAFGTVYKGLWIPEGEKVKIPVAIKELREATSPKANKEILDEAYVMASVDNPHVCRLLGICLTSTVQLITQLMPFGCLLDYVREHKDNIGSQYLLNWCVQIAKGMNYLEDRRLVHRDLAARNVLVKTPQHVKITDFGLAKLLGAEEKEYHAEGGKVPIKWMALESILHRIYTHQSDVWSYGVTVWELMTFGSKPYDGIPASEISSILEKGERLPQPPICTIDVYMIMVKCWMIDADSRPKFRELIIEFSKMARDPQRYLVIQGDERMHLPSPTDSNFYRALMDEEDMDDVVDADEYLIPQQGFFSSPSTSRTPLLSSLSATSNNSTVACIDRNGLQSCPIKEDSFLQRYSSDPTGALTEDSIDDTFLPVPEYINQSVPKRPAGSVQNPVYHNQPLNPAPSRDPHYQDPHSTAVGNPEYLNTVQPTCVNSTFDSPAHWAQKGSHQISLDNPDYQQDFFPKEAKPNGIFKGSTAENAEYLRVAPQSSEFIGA

Structure (SMILES): CN(C)C/C=C/C(=O)Nc1cc2c(Nc3ccc(F)c(Cl)c3)ncnc2cc1O[C@H]1CCOC1.O=C(O)/C=C\C(=O)O.O=C(O)/C=C\C(=O)O [AFATINIB DIMALEATE]
Activity (Mus musculus [1]): Toxic
inhibition in vivo at 20 mg/kg (NCI-H1975 [2]): < 50%
Activity (Mus musculus [3]): Non-toxic

clearance [7]: 1.54 L/h/kg
IC50 [11]: 6.5 nM
half-life [14]: 3.15 h
AUC(0-inf) [17]: 0.662 µg·h/mL
MRT [18]: 3.88 h
bioavailability [19]: 83.5%
AUC(0-t) at 24 h [20]: 0.66 µg·h/mL
Vd [21]: 3.82 L/kg
GI50 (NCI-H1975 [23]): 10.2 nM
Structure (SMILES): O=C(/C=C/CNC1CC1)Nc1cc2c(Nc3ccc(F)c(Cl)c3)ncnc2cc1O[C@H]1CCOC1
Activity (Mus musculus [4]): Non-toxic
Activity (Mus musculus [5]): Non-toxic
Activity (Mus musculus [6]): Non-toxic
TGI (NCI-H1975 [8]): Active
Activity (Mus musculus [9]): Non-toxic
Activity (Mus musculus [10]): Non-toxic
Activity (Mus musculus [12]): Non-toxic
Activity (Mus musculus [13]): Non-toxic
TGI (HCC827): Active
Activity (Mus musculus [15]): Non-toxic
TGI (A-431 [16]): inactive
Activity (Mus musculus [22]): Non-toxic
Activity (Mus musculus [24]): Non-toxic
Activity (Mus musculus [25]): Non-toxic
TGI (A-431 [26]): Active

Structure (SMILES): C#Cc1cccc(Nc2ncnc3cc(OCC)c(NC(=O)/C=C/CNC4CC4)cc23)c1
Activity (Mus musculus [27]): Toxic
mortality [28]: > 50%
IC50 [11]: 4.2 nM
Activity (Mus musculus [29]): Non-toxic
GI50 (NCI-H1975 [23]): 16.5 nM

Structure (SMILES): COc1cc2ncnc(Nc3ccc(F)c(Cl)c3)c2cc1NC(=O)/C=C/CNC1CC1
mortality at 216 h [30]: > 50%
Activity (Mus musculus [31]): Toxic
IC50 [11]: 2.1 nM
TGI (NCI-H1975 [32]): Active
Activity (Mus musculus [33]): Toxic
Activity (Mus musculus [34]): Toxic
Activity (Mus musculus [35]): Toxic
Activity (Mus musculus [36]): Toxic
GI50 (NCI-H1975 [23]): 11.2 nM
